Experimental data reported in ChEMBL document CHEMBL1153566, “5-Benzylidene-hydantoins: synthesis and antiproliferative activity on A549 lung cancer cell line” (Eur J Med Chem, 2009).
Active and inactive are the calls of the source. The calls are words filed in the database; no cut-off is given here.

Legend:
A549 [1] = experiment: Induction of p53 protein expression in human A549 cells at 10 uM after 72 hrs by Western blot relative to untreated control; type: functional
Summary of the method: (§1)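 A549 cells (RPMI 1640, 2 mM glutamine, 10% FBS, 37 °C, 5% CO2) treated with compound; lysate proteins (50 µg) run on 5–15% SDS–PAGE, blotted to nitrocellulose, probed with mouse anti-human p53 (DO1) and anti-GAPDH monoclonals, then HRP secondary. p53 level given as fold increase over control; mean ± SD of three independent experiments, one-tailed Student's t-test.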

A549 [2] = experiment: Induction of p53 protein expression in human A549 cells at 10 uM after 48 hrs by Western blot relative to untreated control; type: functional; summary of the method: as §1
A549 [3] = experiment: Induction of p53 protein expression in human A549 cells at 20 uM after 48 hrs by Western blot relative to untreated control; type: functional; summary of the method: as §1
A549 [4] = experiment: Induction of p53 protein expression in human A549 cells at 20 uM after 72 hrs by Western blot relative to untreated control; type: functional; summary of the method: as §1
A549 [5] = experiment: Antiproliferative activity against human A549 cells at 20 uM after 72 hrs by trypan blue exclusion method; type: functional; conditions: A549, 72 h
A549 [6] = experiment: Cell cycle arrest in human A549 cells assessed as accumulation at S phase; type: functional, cell-based
[7] = target: Epidermal growth factor receptor (Homo sapiens, UniProt P00533); experiment: Inhibition of EGFR autophosphorylation in human A549 cells
A549 [8] = experiment: Induction of DNA damage in human A549 cells; type: functional, cell-based

Epidermal growth factor receptor, sequence (P00533 whole entry): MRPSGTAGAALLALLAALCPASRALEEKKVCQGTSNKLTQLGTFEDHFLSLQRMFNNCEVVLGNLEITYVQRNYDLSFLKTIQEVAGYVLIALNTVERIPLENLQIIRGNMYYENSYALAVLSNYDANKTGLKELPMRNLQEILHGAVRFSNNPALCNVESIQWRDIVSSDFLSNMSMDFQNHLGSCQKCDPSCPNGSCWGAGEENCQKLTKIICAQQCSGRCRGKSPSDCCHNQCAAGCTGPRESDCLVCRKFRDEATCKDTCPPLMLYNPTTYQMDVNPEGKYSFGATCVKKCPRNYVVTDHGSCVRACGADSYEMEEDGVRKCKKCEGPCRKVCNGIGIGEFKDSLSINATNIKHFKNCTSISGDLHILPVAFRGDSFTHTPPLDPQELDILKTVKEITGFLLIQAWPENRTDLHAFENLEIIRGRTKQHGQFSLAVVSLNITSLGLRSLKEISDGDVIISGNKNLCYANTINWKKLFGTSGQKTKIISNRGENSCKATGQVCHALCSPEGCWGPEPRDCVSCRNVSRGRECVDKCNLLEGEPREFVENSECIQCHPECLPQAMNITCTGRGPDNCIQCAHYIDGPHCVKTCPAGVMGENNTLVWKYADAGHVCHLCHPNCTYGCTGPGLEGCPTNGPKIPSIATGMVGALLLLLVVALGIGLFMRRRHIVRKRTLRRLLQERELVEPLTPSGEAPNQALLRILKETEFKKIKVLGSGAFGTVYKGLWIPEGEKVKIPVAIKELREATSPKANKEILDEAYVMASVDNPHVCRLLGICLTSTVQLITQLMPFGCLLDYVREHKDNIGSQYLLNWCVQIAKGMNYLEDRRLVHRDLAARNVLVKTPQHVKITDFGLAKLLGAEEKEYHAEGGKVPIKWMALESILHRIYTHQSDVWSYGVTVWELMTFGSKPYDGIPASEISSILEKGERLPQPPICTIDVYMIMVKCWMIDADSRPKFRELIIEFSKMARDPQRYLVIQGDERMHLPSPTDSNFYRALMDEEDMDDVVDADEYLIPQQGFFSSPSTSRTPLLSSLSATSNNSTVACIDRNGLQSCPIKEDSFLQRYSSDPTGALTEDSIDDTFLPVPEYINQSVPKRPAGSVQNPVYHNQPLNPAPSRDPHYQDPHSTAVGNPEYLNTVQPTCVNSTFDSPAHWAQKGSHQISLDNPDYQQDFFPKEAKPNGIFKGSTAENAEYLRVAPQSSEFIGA

SMILES	fold change (FC) (A549 [3])	inhibition at 20 µM (A549 [5])	other results
O=C1NC(=O)N(Cc2ccccc2)/C1=C\c1ccccc1	1.7	42%	fold change (FC) (A549 [1]): 1.8; fold change (FC) (A549 [2]): 1.1; fold change (FC) (A549 [4]): 2.6
CN1C(=O)NC(=O)/C1=C/c1ccccc1	1	16%	–
CC(=O)Nc1ccc(/C=C2/C(=O)NC(=O)N2CCc2ccccc2)cc1	–	32%	–
O=C1NC(=O)N(CCc2ccccc2)/C1=C\c1ccc(O)cc1	1.5	44%	fold change (FC) (A549 [1]): 1.7; fold change (FC) (A549 [2]): 0.9; fold change (FC) (A549 [4]): 2.7
O=C1NC(=O)N(CCc2ccccc2)/C1=C/c1cccc(O)c1	0.9	28%	–
O=C1NC(=O)N(CCc2ccccc2)/C1=C\c1cccc(O)c1	1.1	40%	–
O=C1NC(=O)N(CCc2ccccc2)/C1=C/c1ccc(O)cc1	2.3	53%	fold change (FC) (A549 [1]): 1.4; fold change (FC) (A549 [2]): 1; Activity (A549 [6]): Active; IC50 [7]: 19 µM; fold change (FC) (A549 [4]): 3.2; Activity (A549 [8]): Active
CCCCN1C(=O)NC(=O)/C1=C/c1ccccc1	–	18%	–
O=C1NC(=O)N(CCc2ccccc2)/C1=C\c1ccccc1	1.3	42%	–
O=C1NC(=O)N(CCc2cccc(Cl)c2)/C1=C\c1ccccc1	1.5	49%	fold change (FC) (A549 [1]): 1.1; fold change (FC) (A549 [2]): 0.7; fold change (FC) (A549 [4]): 2.2
O=C1NC(=O)N(CCc2cccc(Cl)c2)/C1=C/c1ccccc1	–	10%	–
O=C1NC(=O)N(Cc2ccccc2)/C1=C/c1ccc(O)cc1	1.8	41%	–
CC(=O)Nc1ccc(/C=C2\C(=O)NC(=O)N2CCc2ccccc2)cc1	1.7	39%	–
CCCCN1C(=O)NC(=O)/C1=C\c1ccc(Cl)cc1	–	29%	–
CCCCCCN1C(=O)NC(=O)/C1=C/c1ccccc1	–	0%	–
O=C1NC(=O)N(CCc2ccccc2)[C@@H]1Cc1ccccc1	1	7.2%	–
O=C1NC(=O)N(Cc2ccccc2)/C1=C/c1ccccc1	–	2.9%	–
O=C1NC(=O)N(CCc2ccccc2)/C1=C/c1cccc(Cl)c1	–	35%	–
O=C1NC(=O)N(Cc2ccccc2)/C1=C\c1ccc(O)cc1	2	32%	–
CCCCN1C(=O)NC(=O)/C1=C\c1ccccc1	–	6.8%	–
O=C1NC(=O)N(CCc2ccccc2)/C1=C/c1ccccc1	1.2	9.4%	–
CN1C(=O)NC(=O)/C1=C\c1ccccc1	1.1	5.7%	–
CN1C(=O)/C(=C\c2ccccc2)N(CCc2ccccc2)C1=O	1	31%	–
CN1C(=O)/C(=C/c2ccccc2)N(CCc2ccccc2)C1=O	1	45%	–
O=C1NC(=O)N(CCc2ccccc2)/C1=C\c1cccc(Cl)c1	1.2	43%	fold change (FC) (A549 [1]): 1.4; fold change (FC) (A549 [2]): 0.9; fold change (FC) (A549 [4]): 1.9
CCCCN1C(=O)NC(=O)/C1=C/c1ccc(Cl)cc1	–	26%	–
O=C1NC(=O)N(c2ccccc2)/C1=C\c1ccccc1	–	26%	–
O=C1NC(=O)N(c2ccccc2)/C1=C/c1ccccc1	–	18%	–
COc1ccc(/C=C2\C(=O)NC(=O)N2CCc2ccccc2)cc1	1	35%	–
CCCCCCN1C(=O)NC(=O)/C1=C\c1ccccc1	–	14%	–
